Measurements taken from ChEMBL document CHEMBL3352788, “Characterization of selective exosite-binding inhibitors of matrix metalloproteinase 13 that prevent articular cartilage degradation in vitro” (J Med Chem, 2014).

Columns and labels:
[1] = biological target: Cytochrome P450 2C19 (Homo sapiens, UniProt P33261); assay: Inhibition of CYP2C19 (unknown origin) using (S)-mephentoin substrate; assay type: ADME
How it was run: (§1)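 Human liver microsomes with probe substrate and an NADPH-regenerating system in 0.1 M potassium phosphate pH 7.4 at 37 °C, run in duplicate. Inhibitor at 0–20 μM (0–2.5 μM for one compound), eight concentrations. Reactions were stopped with acetonitrile/formic acid containing isotope-labelled internal standard, and metabolite area ratios were compared with and without inhibitor. IC50 was taken by linear interpolation between bracketing concentrations.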

[2] = biological target: Macrophage metalloelastase (Homo sapiens) (UniProt P39900); assay: Inhibition of recombinant human MMP-12 using GRIGFL substrate up to 20 uM
How it was run: (§2)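 Outsourced microfluidic protease panel. Compound was preincubated with each protease for 30 min at 25 °C, then peptide substrate was added for 3 h at 25 °C and quenched with SDS/EDTA/iodoacetate. Substrate-to-product conversion was measured on LabChip. Compounds were tested singly in a 12-point 3-fold dilution series, top 20 μM (5 μM for two reference compounds).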

[3] = biological target: T1, Caspase-1 (Homo sapiens) (UniProt P29466); assay: Inhibition of recombinant human caspase 1 using WEHDGPKR substrate at up to 20 uM after 3 hrs; how it was run: as §2
T1 sequence (whole entry): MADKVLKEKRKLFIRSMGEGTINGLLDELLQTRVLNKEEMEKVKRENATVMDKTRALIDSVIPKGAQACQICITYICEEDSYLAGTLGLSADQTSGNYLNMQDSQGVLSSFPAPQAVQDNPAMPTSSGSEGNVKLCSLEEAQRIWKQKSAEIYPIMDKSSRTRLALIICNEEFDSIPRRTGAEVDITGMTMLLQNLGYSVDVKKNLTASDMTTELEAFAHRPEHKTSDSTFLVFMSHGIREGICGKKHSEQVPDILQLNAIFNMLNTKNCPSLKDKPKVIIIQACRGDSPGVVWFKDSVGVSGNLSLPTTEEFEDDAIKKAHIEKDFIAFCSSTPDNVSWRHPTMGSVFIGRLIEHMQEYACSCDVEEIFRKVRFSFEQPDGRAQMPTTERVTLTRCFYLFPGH

[4] = biological target: Procathepsin L (Homo sapiens) (UniProt P07711); assay: Inhibition of recombinant human cathepsin L using GGALRAG substrate at up to 20 uM after 3 hrs
How it was run: (§3)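 Each protease was preincubated 30 min at 25 °C with compound in its assay buffer. Peptide substrate was then added and the reaction ran 3 h at 25 °C before quenching with SDS/EDTA/iodoacetate. Substrate-to-product conversion (%) was read by microfluidic electrophoresis. Compounds were tested in singlicate as 12-point 3-fold dilutions from 20 μM to 0.1 nM. IC50 was taken as the concentration giving 50% of no-compound control activity.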

[5] = biological target: Prothrombin (Homo sapiens) (UniProt P00734); assay: Inhibition of recombinant human thrombin using PRTLT substrate at up to 20 uM after 3 hrs; how it was run: as §3
[6] = biological target: T2, Caspase-7 (Homo sapiens) (UniProt P55210); assay: Inhibition of recombinant human caspase 7 using DEVDAA substrate at up to 20 uM after 3 hrs; how it was run: as §2
T2 sequence (whole entry): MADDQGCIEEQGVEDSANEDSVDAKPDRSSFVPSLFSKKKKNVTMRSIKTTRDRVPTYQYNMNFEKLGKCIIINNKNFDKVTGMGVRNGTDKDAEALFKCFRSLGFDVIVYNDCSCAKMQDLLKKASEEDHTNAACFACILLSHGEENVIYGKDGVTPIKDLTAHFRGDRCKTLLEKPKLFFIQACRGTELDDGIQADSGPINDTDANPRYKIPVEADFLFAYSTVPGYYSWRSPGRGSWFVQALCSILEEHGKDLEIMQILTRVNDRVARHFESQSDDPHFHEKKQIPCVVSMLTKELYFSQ

[7] = biological target: Cytochrome P450 3A4 (Homo sapiens, UniProt P08684); assay: Inhibition of CYP3A4 (unknown origin) using midazolam substrate; assay type: ADME
How it was run: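 Reactions stopped with acetonitrile/0.1% formic acid plus labelled internal standard. Metabolite measured by LC-MS area ratio. IC50 by linear interpolation.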

[8] = biological target: Cathepsin D (Homo sapiens) (UniProt P07339); assay: Inhibition of recombinant human cathepsin D using EVNLDAEFRK substrate at up to 20 uM after 3 hrs; how it was run: as §2
[9] = biological target: Urokinase-type plasminogen activator (Homo sapiens) (UniProt P00749); assay: Inhibition of recombinant human uPA using GRTSSVEP substrate at up to 20 uM after 3 hrs; how it was run: as §3
[10] = biological target: 72 kDa type IV collagenase (Homo sapiens) (UniProt P08253); assay: Inhibition of recombinant human MMP-2 using GRIGFL substrate up to 20 uM; how it was run: as §2
[11] = biological target: Coagulation factor X (Homo sapiens) (UniProt P00742); assay: Inhibition of recombinant human factor 10a using ALPRTMFIQ substrate at up to 20 uM after 3 hrs; how it was run: as §3
[12] = biological target: Stromelysin-1 (Homo sapiens) (UniProt P08254); assay: Inhibition of recombinant human MMP-3 using GRIGFL substrate up to 20 uM; how it was run: as §2
[13] = biological target: Furin (Homo sapiens) (UniProt P09958); assay: Inhibition of recombinant human furin using RRVKRSLD substrate at up to 20 uM after 3 hrs; how it was run: as §3
[14] = biological target: T3, Cytochrome P450 2B6 (Homo sapiens, UniProt P20813); assay: Inhibition of CYP2B6 (unknown origin) using bupropion substrate; assay type: ADME; how it was run: as §1
T3 sequence (P20813 whole entry): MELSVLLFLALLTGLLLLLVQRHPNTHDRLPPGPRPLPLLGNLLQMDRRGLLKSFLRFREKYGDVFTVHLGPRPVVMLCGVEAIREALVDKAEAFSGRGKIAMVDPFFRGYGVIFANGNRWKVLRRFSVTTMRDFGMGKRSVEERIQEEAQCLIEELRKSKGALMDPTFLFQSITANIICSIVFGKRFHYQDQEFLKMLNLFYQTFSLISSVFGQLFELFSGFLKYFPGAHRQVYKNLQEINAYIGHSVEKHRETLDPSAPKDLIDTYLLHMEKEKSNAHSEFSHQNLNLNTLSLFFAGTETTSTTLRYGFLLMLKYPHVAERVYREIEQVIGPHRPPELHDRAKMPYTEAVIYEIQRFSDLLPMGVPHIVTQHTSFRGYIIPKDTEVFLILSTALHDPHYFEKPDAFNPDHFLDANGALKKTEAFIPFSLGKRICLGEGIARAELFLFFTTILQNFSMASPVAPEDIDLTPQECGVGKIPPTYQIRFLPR

Furin (Homo sapiens), sequence (P09958 whole entry): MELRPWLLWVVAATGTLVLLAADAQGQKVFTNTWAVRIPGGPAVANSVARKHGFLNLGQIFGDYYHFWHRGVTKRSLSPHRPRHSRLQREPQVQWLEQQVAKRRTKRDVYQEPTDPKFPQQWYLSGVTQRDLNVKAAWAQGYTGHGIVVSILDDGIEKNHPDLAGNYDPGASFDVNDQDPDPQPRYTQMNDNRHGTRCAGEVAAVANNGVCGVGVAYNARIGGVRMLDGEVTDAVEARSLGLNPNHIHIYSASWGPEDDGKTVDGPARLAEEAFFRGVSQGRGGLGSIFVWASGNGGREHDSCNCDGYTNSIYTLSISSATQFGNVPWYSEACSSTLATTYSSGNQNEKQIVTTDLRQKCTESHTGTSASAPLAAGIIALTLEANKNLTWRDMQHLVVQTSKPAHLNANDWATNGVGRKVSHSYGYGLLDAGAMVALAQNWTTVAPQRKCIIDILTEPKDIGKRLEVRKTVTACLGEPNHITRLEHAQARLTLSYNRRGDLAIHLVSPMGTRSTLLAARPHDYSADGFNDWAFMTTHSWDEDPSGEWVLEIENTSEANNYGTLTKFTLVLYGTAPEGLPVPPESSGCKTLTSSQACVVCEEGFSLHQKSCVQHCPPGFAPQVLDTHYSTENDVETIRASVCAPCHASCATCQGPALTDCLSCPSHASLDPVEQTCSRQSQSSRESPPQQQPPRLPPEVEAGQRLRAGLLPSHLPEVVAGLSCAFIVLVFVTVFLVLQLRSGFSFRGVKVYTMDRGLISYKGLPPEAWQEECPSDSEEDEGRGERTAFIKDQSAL
Coagulation factor X (Homo sapiens), sequence (P00742 41-179 limits assumed): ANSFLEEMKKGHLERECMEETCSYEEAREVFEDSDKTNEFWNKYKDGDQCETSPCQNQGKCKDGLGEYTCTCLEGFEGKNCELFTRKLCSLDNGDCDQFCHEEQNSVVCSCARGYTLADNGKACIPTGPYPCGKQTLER
Coagulation factor X (Homo sapiens), sequence (P00742 235-488 limits assumed): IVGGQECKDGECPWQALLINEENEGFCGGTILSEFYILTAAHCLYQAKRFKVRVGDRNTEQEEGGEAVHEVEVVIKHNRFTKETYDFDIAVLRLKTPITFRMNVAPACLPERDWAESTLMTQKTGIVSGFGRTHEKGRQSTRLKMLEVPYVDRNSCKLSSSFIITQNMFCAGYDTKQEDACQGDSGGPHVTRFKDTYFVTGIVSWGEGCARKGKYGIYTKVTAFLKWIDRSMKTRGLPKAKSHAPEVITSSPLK
Cytochrome P450 2C19, sequence (P33261 whole entry): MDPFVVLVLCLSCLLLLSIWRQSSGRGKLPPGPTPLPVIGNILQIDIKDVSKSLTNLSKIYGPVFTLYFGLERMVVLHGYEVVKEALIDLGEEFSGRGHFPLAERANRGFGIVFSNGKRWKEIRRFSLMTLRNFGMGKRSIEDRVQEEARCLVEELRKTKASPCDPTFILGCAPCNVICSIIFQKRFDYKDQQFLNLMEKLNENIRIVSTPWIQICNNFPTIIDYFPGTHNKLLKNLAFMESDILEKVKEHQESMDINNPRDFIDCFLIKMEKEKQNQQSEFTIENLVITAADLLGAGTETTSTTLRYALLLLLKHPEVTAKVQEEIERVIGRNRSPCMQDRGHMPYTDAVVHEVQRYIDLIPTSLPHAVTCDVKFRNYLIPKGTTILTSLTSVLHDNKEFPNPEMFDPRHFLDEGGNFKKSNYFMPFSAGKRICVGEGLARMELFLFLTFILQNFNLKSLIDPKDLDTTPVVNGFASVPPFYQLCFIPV
Macrophage metalloelastase (Homo sapiens), sequence (P39900 106-470 limits assumed): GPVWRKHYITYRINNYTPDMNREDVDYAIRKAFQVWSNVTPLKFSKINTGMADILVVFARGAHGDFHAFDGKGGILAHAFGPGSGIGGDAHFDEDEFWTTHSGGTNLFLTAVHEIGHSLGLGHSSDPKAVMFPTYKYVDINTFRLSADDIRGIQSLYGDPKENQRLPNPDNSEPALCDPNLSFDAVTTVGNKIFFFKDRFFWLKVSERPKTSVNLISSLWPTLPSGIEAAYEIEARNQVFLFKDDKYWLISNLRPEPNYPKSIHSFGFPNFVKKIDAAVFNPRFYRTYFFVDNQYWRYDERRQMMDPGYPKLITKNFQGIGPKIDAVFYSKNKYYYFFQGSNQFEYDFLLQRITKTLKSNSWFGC
72 kDa type IV collagenase (Homo sapiens), sequence (P08253 110-660 limits assumed): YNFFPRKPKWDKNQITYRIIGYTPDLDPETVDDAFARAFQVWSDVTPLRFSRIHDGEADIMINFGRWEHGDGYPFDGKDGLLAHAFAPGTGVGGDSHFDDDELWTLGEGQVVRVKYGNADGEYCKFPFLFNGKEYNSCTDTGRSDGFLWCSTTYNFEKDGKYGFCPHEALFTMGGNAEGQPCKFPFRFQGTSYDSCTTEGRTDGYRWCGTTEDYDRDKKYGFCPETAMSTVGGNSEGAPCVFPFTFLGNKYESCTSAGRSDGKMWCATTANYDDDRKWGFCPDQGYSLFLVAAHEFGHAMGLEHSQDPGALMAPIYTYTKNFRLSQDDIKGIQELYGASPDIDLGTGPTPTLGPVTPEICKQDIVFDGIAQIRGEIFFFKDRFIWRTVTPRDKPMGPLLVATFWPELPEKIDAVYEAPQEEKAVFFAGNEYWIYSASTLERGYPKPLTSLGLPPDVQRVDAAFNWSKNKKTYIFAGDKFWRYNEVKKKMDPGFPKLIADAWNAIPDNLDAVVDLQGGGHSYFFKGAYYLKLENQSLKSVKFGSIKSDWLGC
Cathepsin D (Homo sapiens), sequence (P07339 65-162 limits assumed): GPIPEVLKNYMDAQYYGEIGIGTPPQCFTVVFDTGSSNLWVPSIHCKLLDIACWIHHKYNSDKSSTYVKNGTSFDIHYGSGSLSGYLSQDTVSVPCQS
Cathepsin D (Homo sapiens), sequence (P07339 169-412 limits assumed): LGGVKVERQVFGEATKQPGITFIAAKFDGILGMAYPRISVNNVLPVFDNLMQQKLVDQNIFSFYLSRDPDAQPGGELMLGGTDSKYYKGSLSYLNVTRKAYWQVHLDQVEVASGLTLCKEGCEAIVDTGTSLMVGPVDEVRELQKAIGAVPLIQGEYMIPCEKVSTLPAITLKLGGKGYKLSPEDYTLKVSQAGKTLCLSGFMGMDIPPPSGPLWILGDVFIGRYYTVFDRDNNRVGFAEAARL
Cytochrome P450 3A4, sequence (P08684 whole entry): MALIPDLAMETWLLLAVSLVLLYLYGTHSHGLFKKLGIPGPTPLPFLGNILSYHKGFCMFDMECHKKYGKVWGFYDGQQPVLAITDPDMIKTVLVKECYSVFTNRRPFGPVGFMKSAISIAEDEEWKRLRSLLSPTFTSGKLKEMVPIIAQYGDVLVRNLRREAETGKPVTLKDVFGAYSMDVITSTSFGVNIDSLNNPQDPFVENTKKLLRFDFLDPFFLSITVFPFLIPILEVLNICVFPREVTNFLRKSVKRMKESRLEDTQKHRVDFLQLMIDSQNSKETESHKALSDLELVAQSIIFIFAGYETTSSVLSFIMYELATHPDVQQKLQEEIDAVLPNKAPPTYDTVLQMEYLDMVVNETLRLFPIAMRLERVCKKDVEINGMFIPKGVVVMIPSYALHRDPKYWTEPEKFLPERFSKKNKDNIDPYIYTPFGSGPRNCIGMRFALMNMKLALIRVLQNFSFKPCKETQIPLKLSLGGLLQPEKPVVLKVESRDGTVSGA
Stromelysin-1 (Homo sapiens), sequence (P08254 100-477 limits assumed): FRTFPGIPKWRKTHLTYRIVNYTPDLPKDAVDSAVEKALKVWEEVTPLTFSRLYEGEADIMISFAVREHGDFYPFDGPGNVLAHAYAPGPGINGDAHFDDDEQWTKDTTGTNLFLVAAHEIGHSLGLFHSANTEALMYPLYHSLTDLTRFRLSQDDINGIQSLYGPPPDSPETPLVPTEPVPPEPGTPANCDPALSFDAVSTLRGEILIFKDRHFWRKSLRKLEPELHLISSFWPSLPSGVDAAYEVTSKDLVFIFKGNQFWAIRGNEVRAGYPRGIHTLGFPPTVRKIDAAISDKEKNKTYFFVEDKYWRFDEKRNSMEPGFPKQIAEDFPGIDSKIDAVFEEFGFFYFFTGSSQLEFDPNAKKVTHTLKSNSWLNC
Procathepsin L (Homo sapiens), sequence (P07711 114-333 limits assumed): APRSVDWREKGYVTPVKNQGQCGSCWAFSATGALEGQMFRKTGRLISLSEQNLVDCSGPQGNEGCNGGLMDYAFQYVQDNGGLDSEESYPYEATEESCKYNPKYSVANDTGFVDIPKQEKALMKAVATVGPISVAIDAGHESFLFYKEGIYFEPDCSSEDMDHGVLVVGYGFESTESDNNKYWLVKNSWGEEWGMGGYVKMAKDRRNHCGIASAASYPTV

With Oc1nc(SCc2ccc(Cl)cc2)nc2c1CCC2 the IC50 [1] was 6.5 µM, the inhibition [2] was greater than 10% and the inhibition [3] was less than 10%. For the same compound, the inhibition [4] was less than 10%, the inhibition [5] was less than 10% and the inhibition [6] was less than 10%. For the same compound, the IC50 [7] was greater than 20 µM, the inhibition [8] was less than 10% and the inhibition [9] was less than 10%. For the same compound, the inhibition [10] was greater than 10%, the inhibition [11] was less than 10% and the inhibition [12] was greater than 10%. It also gave an inhibition [13] of less than 10% and an IC50 [14] greater than 20 µM.

Cc1ccc(CSc2nc(O)c3c(n2)CCC3)cc1 was tested, and the inhibition [2] was greater than 10%, the inhibition [3] was less than 10% and the inhibition [4] was less than 10%. The inhibition [5] was less than 10%, the inhibition [6] was less than 10% and the inhibition [8] was less than 10%. It also gave an inhibition [9] of less than 10%, an inhibition [10] greater than 10% and an inhibition [11] of less than 10%. It also gave an inhibition [12] greater than 10% and an inhibition [13] of less than 10%.

Cc1cc(CNC(=O)c2cc(C(=O)NCc3ccc(F)c(C)c3)ncn2)ccc1F gave an IC50 [1] greater than 20 µM and an IC50 [14] greater than 20 µM.

In the case of COC(=O)c1ccc(CSc2nc3c(c(=O)[nH]2)CCC3)cc1, the IC50 [1] is reported as greater than 20 µM, the inhibition [2] is reported as greater than 10% and the inhibition [3] is reported as less than 10%. It also gave an inhibition [4] of less than 10%, an inhibition [5] of less than 10% and an inhibition [6] of less than 10%. It also gave an IC50 [7] greater than 20 µM, an inhibition [8] of less than 10% and an inhibition [9] of less than 10%. It also gave an inhibition [10] greater than 10%, an inhibition [11] of less than 10% and an inhibition [12] greater than 10%. It also gave an inhibition [13] of less than 10% and an IC50 [14] greater than 20 µM.

With Cn1c(=O)n(Cc2ccc(C(=O)O)cc2)c(=O)c2cc(C#CCc3ccccc3)ccc21 the IC50 [1] was greater than 2.5 µM, the IC50 [7] was greater than 2.5 µM and the IC50 [14] was greater than 2.5 µM.
